# Measurements published in ChEMBL document CHEMBL3826882, “Discovery of 1-((2R,4aR,6R,7R,7aR)-2-Isopropoxy-2-oxidodihydro-4H,6H-spiro[furo[3,2-d][1,3,2]dioxaphosphinine-7,2'-oxetan]-6-yl)pyrimidine-2,4(1H,3H)-dione (JNJ-54257099), a 3'-5'-Cyclic Phosphate Ester Prodrug of 2'-Deoxy-2'-Spirooxetane Uridine Triphosphate Useful for HCV Inhibition” (J Med Chem, 2016).
# Key:
# [1] = tested on: Hepatitis C virus; assay: Antiviral activity against HCV genotype 3a infected in homozygous cDNA-uPA chimeric SCID mouse bearing humanized hepatocytes assessed as change in HCV RNA level in serum at 200 mg/kg, po bid administered through gavage for 7 days by RT-PCR method; type: functional, Hepacivirus hominis, Hepatocyte
# How it was run: (§1)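 Male chimeric SCID cDNA-uPA+/+ mice with human hepatocyte liver (≥70% replacement by blood human albumin) and serum HCV RNA >1.0×10^6 copies/mL the week before dosing. Oral gavage for 7 days in 20% HP-β-CD, 50-200 mg/kg QD or BID. Serum sampled pre-dose on days 1, 2, 3, 5 and 7. Real-time PCR; mean change in log10 copies/mL, day 7 vs day 1 pre-dose.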
# [2] = tested on: Hepatitis C virus; assay: Antiviral activity against HCV genotype 3a infected in homozygous cDNA-uPA chimeric SCID mouse bearing humanized hepatocytes assessed as reduction in HCV RNA level in serum administered through oral gavage twice daily daily for 7 days by RT-PCR method; type: functional, organism-based; details: Hepacivirus hominis, Hepatocyte; how it was run: as §1
# [3] = tested on: Hepatocyte; assay: Prodrug conversion in mouse cryopreserved hepatocytes assessed as 2'-deoxy-2'-spirooxetane uridine triphosphate level per million cells at 10 uM after 2 hrs by LC-MS/MS analysis; type: ADME, cell-based
# How it was run: (§2)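 Plated cryopreserved hepatocytes (study B) incubated with 10 µM unlabeled prodrug for 2, 8 or 24 h. Triphosphate measured in cell lysates and expressed as pmol/million hepatocytes. Quantification limit 2 ng/10^6 cells.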
# [4] = tested on: Hepatocyte; assay: Prodrug conversion in rat cryopreserved hepatocytes assessed as 2'-deoxy-2'-spirooxetane uridine triphosphate level per million cells at 10 uM after 24 hrs by LC-MS/MS analysis; type: ADME, cell-based; how it was run: as §2
# [5] = tested on: Hepatocyte; assay: Prodrug conversion in rat primary hepatocytes assessed as 2'-deoxy-2'-spirooxetane uridine triphosphate formation measured at 2 hrs by LC-MS/MS analysis; type: ADME, cell-based
# How it was run: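 Hepatocyte primary cultures followed over time for triphosphate formation in cell lysates: rat and mouse up to 24 h, human up to 96 h.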
# [6] = tested on: Hepatocyte; assay: Prodrug conversion in human hepatocytes assessed as 2'-deoxy-2'-spirooxetane uridine triphosphate formation in presence of CYP3A4 inhibitor ritonavir by LC-MS/MS analysis; type: ADME, cell-based
# [7] = tested on: Hepatocyte; assay: Drug level in human hepatocytes treated with JNJ-54257099 in presence of CYP2C8 and CYP2C9 inhibitor montelukast by LC-MS/MS analysis; type: ADME, cell-based
# [8] = tested on: Hepatocyte; assay: Drug metabolism in human hepatocytes assessed as ((4R,5R,7R,8R)-5-(2,4-dioxo-3,4-dihydropyrimidin-1(2H)-yl)-8-hydroxy-1,6-dioxaspiro[3.4]octan-7-yl)methyl dihydrogen phosphate formation in presence of CYP3A4 inhibitor ritonavir by LC-MS/MS analysis; type: ADME, cell-based
# [9] = tested on: Hepatocyte; assay: Drug level in human hepatocytes in presence of CYP3A4 inhibitor ritonavir by LC-MS/MS analysis; type: ADME, cell-based
# [10] = tested on: Hepatocyte; assay: Drug level in human hepatocytes in presence of pan-CYP inhibitor 1-ABT by LC-MS/MS analysis; type: ADME, cell-based
# [11] = tested on: Hepatocyte; assay: Prodrug conversion in human hepatocytes assessed as 2'-deoxy-2'-spirooxetane uridine triphosphate formation in presence of pan-PDE inhibitor ibudilast by LC-MS/MS analysis; type: ADME, cell-based
# [12] = tested on: Hepatocyte; assay: Prodrug conversion in human hepatocytes assessed as 2'-deoxy-2'-spirooxetane uridine triphosphate formation in presence of CYP2C8 and CYP2C9 inhibitor montelukast by LC-MS/MS analysis; type: ADME, cell-based
# [13] = tested on: Hepatocyte; assay: Drug metabolism in human hepatocytes assessed as ((4R,5R,7R,8R)-5-(2,4-dioxo-3,4-dihydropyrimidin-1(2H)-yl)-8-hydroxy-1,6-dioxaspiro[3.4]octan-7-yl)methyl dihydrogen phosphate formation in presence of PDE5 inhibitor sildenafil by LC-MS/MS analysis; type: ADME, cell-based
# [14] = Stability in human HuH7 cells assessed as parent compound level at 100 uM incubated for 96 hrs by LC-MS analysis; type: ADME, cell-based; details: huh-7, 96 h
# How it was run: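 Huh-7 replicon-containing cells incubated 96h with prodrug at 100µM; cell lysates analysed by LC-MS for triphosphate and remaining unmetabolised prodrug.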
# [15] = Cmax in mouse plasma at 50 mg/kg, po; type: ADME, organism-based; set-up: dose 50 mg/kg, route oral
# [16] = Tmax in mouse plasma at 50 mg/kg, po; type: ADME, organism-based
# How it was run: (§3)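 Single oral dose of 50 mg/kg formulated in 20% HP-β-cyclodextrin. Prodrug and its triphosphate were measured in plasma and liver (ng/mL or ng/g) over time, and Cmax, tmax, AUC, tlast and t1/2 were derived. For some analytes, data from two independent studies are reported.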
# [17] = tested on: Liver; assay: AUC (0 to last) in mouse liver at 50 mg/kg, po; type: ADME, organism-based; details: in vivo
# How it was run: (§4)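 Oral dose 50 mg/kg, formulated in 20% HP-β-cyclodextrin. Prodrug and triphosphate were measured in plasma and liver (ng/mL or ng/g). Parameters derived were Cmax, tmax, AUC0-last, AUC0-inf and t1/2. Some prodrug data come from two independent studies.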
# [18] = Half life in mouse liver at 50 mg/kg, po; type: ADME, organism-based
# How it was run: (§5)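 Single oral dose of 50 mg/kg in 20% HP-β-cyclodextrin. Prodrug and triphosphate measured in plasma and liver over time (tlast 6–30 h). Half-life, Cmax, tmax and AUC0-last derived; liver/plasma ratio taken from AUC0-last. Prodrug data pooled from two independent studies.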
# [19] = Tmax in rat liver at 50 mg/kg, po; type: ADME, organism-based; how it was run: as §3
# [20] = Half life in rat liver at 50 mg/kg, po; type: ADME, organism-based; how it was run: as §5
# [21] = tested on: Liver; assay: Tlast in rat liver assessed as 2'-deoxy-2'-spirooxetane uridine triphosphate at 50 mg/kg, po; type: ADME, organism-based; details: in vivo; how it was run: as §3
# [22] = AUC (0 to infinity) in dog plasma at 50 mg/kg, po; type: ADME, organism-based, Canis lupus familiaris; set-up: dose 50 mg/kg, time infinity, route oral; how it was run: as §4
# [23] = tested on: Hepatocyte; assay: Prodrug conversion in mouse primary hepatocytes assessed as 2'-deoxy-2'-spirooxetane uridine triphosphate level per million cells at 2 uM after 4 hrs using radiolabelled compound by LC-MS/MS analysis; type: ADME, cell-based
# How it was run: (§6)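 Study A: fresh primary hepatocyte cultures from mouse, rat, dog and human incubated with tritiated prodrug at 2 or 62.5 µM for 4 or 24 h. Triphosphate in cell lysates reported as pmol/million hepatocytes. Duplicate or single measurements.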
# [24] = tested on: Hepatocyte; assay: Prodrug conversion in rat primary hepatocytes assessed as 2'-deoxy-2'-spirooxetane uridine triphosphate level per million cells at 62.5 uM after 4 hrs using radiolabelled compound by LC-MS/MS analysis; type: ADME, cell-based; how it was run: as §6
# [25] = Prodrug conversion in dog primary hepatocytes assessed as 2'-deoxy-2'-spirooxetane uridine triphosphate level per million cells at 62.5 uM after 4 hrs using radiolabelled compound by LC-MS/MS analysis; type: ADME, cell-based, Canis lupus familiaris, Hepatocyte; how it was run: as §6
# [26] = tested on: Hepatocyte; assay: Prodrug conversion in human primary hepatocytes assessed as 2'-deoxy-2'-spirooxetane uridine triphosphate level per million cells at 2 uM after 24 hrs using radiolabelled compound by LC-MS/MS analysis; type: ADME, cell-based; how it was run: as §6
# [27] = tested on: Hepatocyte; assay: Drug metabolism in rat primary hepatocyte supernatant assessed as 1-[(4aR,6R,7R,7aR)-2-hydroxy-2-oxidodihydro-4H-spiro[furo[3,2-d][1,3,2]dioxaphosphinine-7,2'-oxetan]-6-yl]pyrimidine-2,4(1H,3H)-dione formation at 2 to 62.5 uM after 4 to 24 hrs using radiolabelled compound by HPLC analysis; type: ADME, cell-based; details: hepatocytes
# How it was run: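 Fresh primary hepatocyte cultures incubated with tritiated prodrug (5'-[3H]) at 2 and 62.5 µM for 4 and 24 h. Supernatants taken after protein precipitation and profiled by HPLC with radioactivity detection. Cell lysates profiled for metabolites by radio-LC. Cyclic monophosphate also measured by LC/MS/MS.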
smiles,measurement,setting,value
CC(C)O[P@@]1(=O)OC[C@H]2O[C@@H](n3ccc(=O)[nH]c3=O)[C@@]3(CCO3)[C@@H]2O1,Activity,[1],-1.58
same,Activity,[2],Dose-dependent effect
same,Drug metabolism,[3],0.538 pmol
same,Drug metabolism,[4],0.231 pmol
same,Drug metabolism,[5],metabolite_detected
same,Drug metabolism,[6],metabolite_notdetected
same,Drug uptake,[7],Active
same,Drug metabolism,[8],metabolite_notdetected
same,Drug uptake,[9],Active
same,Drug uptake,[10],Active
same,Drug metabolism,[11],metabolite_notdetected
same,Drug metabolism,[12],metabolite_detected
same,Drug metabolism,[13],metabolite_notdetected
same,Stability,[14],Stable
same,Cmax,[15],851 ng/mL
same,Tmax,[16],0.5 h
same,AUClast,[17],1456 ng·h/g
same,half-life,[18],2.1 h
same,Tmax,[19],1 h
same,half-life,[20],5.3 h
same,Tlast,[21],30 h
same,AUC(0-inf),[22],29100 ng·h/mL
[3H]C1O[P@](=O)(OC(C)C)O[C@@H]2[C@@H]1O[C@@H](n1ccc(=O)[nH]c1=O)[C@@]21CCO1 (some centres not stated),Drug metabolism,[23],0.063 pmol
same,Drug metabolism,[24],0.45 pmol
same,Drug metabolism,[25],0.035 pmol
same,Drug metabolism,[26],0.025 pmol
same,Drug metabolism,[27],metabolite_detected
